Data as given in ChEMBL document CHEMBL1131599, “Synthesis of C3 heteroatom-substituted azetidinones that display potent cholesterol absorption inhibitory activity” (1998).

Columns and labels:
[1] = Percent reduction of liver cholesterol ester levels after po administration of compound in cholesterol fed hamsters at a dose 10 mg/kg/day; format: functional; conditions: Cricetulus griseus
Outline: (§1)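 Cholesterol-fed hamsters were dosed orally for 7 days, with doses in mg/kg/day. The value is % inhibition at the stated dose, or an ED50 in mg/kg/day, with n = 4 animals per compound.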

[2] = Percent reduction of liver cholesterol ester levels after po administration of compound in cholesterol fed hamsters at a dose 1 mg/kg/day; format: functional, Cricetulus griseus; conditions: for inhibition in vivo at 1 mg/kg/day: Cricetulus griseus, Liver, po; outline: as §1
[3] = Percent reduction of liver cholesterol ester levels after po administration of compound in cholesterol fed hamsters at a dose 3 mg/kg/day; format: functional; conditions: Cricetulus griseus; outline: as §1
[4] = Ability to inhibit liver cholesterol ester was determined in cholesterol fed hamsters; format: functional, Cricetulus griseus; outline: as §1
[5] = Percent reduction of liver cholesterol ester levels after po administration of compound in cholesterol fed hamsters at a dose 25 mg/kg/day; format: functional; conditions: Cricetulus griseus
Outline: (§2)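 Cholesterol-fed hamsters received the compound orally once daily for 7 days, with dose expressed as mg/kg/day. Four animals per compound. Values are reported as % inhibition at the given dose, or as an ED50 in mg/kg/day.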

[6] = Percent reduction of Liver cholesterol ester levels after peroral administration in cholesterol fed hamsters; format: functional, Cricetulus griseus; outline: as §1
[7] = Percent reduction of Liver cholesterol ester levels after peroral administration in cholesterol fed hamsters at a dose 10 mg/kg/day; format: functional; conditions: Cricetulus griseus, route oral; outline: as §1
[8] = Percent reduction of liver cholesterol ester levels after po administration of compound in cholesterol fed hamsters.; format: functional, Cricetulus griseus; outline: as §2

COc1ccc([C@H]2C(SCCc3ccccc3)C(=O)N2c2ccccc2)cc1 (stereo partly specified)
inhibition in vivo at 10 mg/kg/day [1]: -31%

COc1ccc([C@@H]2[C@H]([S+]([O-])CCc3ccccc3)C(=O)N2c2ccccc2)cc1 (stereo partly specified)
inhibition in vivo at 1 mg/kg/day [2]: 58% | inhibition in vivo at 3 mg/kg/day [3]: 78% | ED50 [4]: 0.58 mg/kg/day

COc1ccc([C@@H]2[C@@H](P(=O)(O)CCc3ccccc3)C(=O)N2c2ccccc2)cc1
inhibition in vivo at 25 mg/kg/day [5]: 0%

COc1ccc([C@@H]2[C@H](SCCc3ccccc3)C(=O)N2c2ccccc2)cc1
inhibition in vivo at 10 mg/kg/day [1]: 31%

COc1ccc([C@@H]2C(SCCc3ccccc3)C(=O)N2c2ccccc2)cc1 (stereo partly specified)
inhibition in vivo at 25 mg/kg/day [5]: 97%

COc1ccc([C@@H]2[C@H](C(O)CCc3ccccc3)C(=O)N2c2ccccc2)cc1 (stereo partly specified)
ED50 [6]: 0.4 mg/kg/day

COc1ccc([C@@H]2[C@@H](CCP(=O)(OC)c3ccccc3)C(=O)N2c2ccccc2)cc1 (stereo partly specified)
inhibition in vivo at 25 mg/kg/day [5]: 0%

COc1ccc([C@@H]2[C@@H](CCP(=O)(O)c3ccccc3)C(=O)N2c2ccccc2)cc1
inhibition in vivo at 25 mg/kg/day [5]: 0%

COc1ccc([C@@H]2[C@@H](CCC(O)c3ccccc3)C(=O)N2c2ccccc2)cc1 (stereo partly specified)
ED50 [6]: 0.9 mg/kg/day

COc1ccc([C@@H]2[C@@H](CCS(=O)(=O)c3ccccc3)C(=O)N2c2ccccc2)cc1
inhibition in vivo at 10 mg/kg/day [1]: 23%

COc1ccc([C@@H]2[C@@H](CCSc3ccccc3)C(=O)N2c2ccccc2)cc1
inhibition in vivo at 10 mg/kg/day [7]: 0%

O=C1[C@H]([S+]([O-])CCc2ccccc2)[C@@H](c2ccc(O)cc2)N1c1ccc(F)cc1 (stereo partly specified)
inhibition in vivo at 1 mg/kg/day [2]: 82% | inhibition in vivo at 10 mg/kg/day [1]: 56%

COc1ccc([C@@H]2[C@@H](CC[S+]([O-])c3ccccc3)C(=O)N2c2ccccc2)cc1 (stereo partly specified)
inhibition in vivo at 10 mg/kg/day [1]: 21%

O=C1[C@H](SCCc2ccccc2)[C@@H](c2ccc(O)cc2)N1c1ccc(F)cc1
inhibition in vivo at 1 mg/kg/day [2]: 83%

COc1ccc([C@@H]2C([S+]([O-])CCc3ccccc3)C(=O)N2c2ccccc2)cc1 (stereo partly specified)
inhibition in vivo at 25 mg/kg/day [5]: 97% | ED50 [4]: 0.59 mg/kg/day

COc1ccc([C@@H]2[C@@H](P(=O)(CCc3ccccc3)OC)C(=O)N2c2ccccc2)cc1 (stereo partly specified)
Inhibition [8]: 0%

O=C1[C@@H](SCCc2ccccc2)[C@@H](c2ccc(O)cc2)N1c1ccc(F)cc1
inhibition in vivo at 1 mg/kg/day [2]: 0%

COc1ccc([C@@H]2C(S(=O)(=O)CCc3ccccc3)C(=O)N2c2ccccc2)cc1 (stereo partly specified)
inhibition in vivo at 25 mg/kg/day [5]: 54%

COc1ccc([C@@H]2[C@@H](SCCc3ccccc3)C(=O)N2c2ccccc2)cc1
inhibition in vivo at 1 mg/kg/day [2]: 89% | ED50 [4]: 0.13 mg/kg/day

COc1ccc([C@@H]2[C@@H]([S+]([O-])CCc3ccccc3)C(=O)N2c2ccccc2)cc1 (stereo in doubt; 26)
Inhibition [2]: 58% | ED50 [4]: 0.9 mg/kg/day

COc1ccc([C@@H]2[C@@H]([S+]([O-])CCc3ccccc3)C(=O)N2c2ccccc2)cc1 (stereo in doubt; 27)
Inhibition [2]: 82% | ED50 [4]: 0.21 mg/kg/day

O=C1[C@@H]([S+]([O-])CCc2ccccc2)[C@@H](c2ccc(O)cc2)N1c1ccc(F)cc1 (stereo in doubt; 37)
inhibition in vivo at 1 mg/kg/day [2]: 40%

O=C1[C@@H]([S+]([O-])CCc2ccccc2)[C@@H](c2ccc(O)cc2)N1c1ccc(F)cc1 (stereo in doubt; 38)
Inhibition [2]: 42%

COc1ccc([C@@H]2[C@@H](CCCc3ccccc3)C(=O)N2c2ccc(OC)cc2)cc1 [SCH-48461]
ED50 [6]: 2.2 mg/kg/day
